Consider 39 variants from the RNAGym collection of RNA variant scans (doi:10.1038/nmeth.2970).

B1: NELF-E aptamer (parent)
chain: CCCAACGACUGCCGAGCGAGAUUACGCUUGAGCGCCCCACUGAGGAUGCCCACGGGCGAUUGGGGCACGG

Variants of B1 are the subject of the series. Briefly: HiTS-RAP. As to conditions: with NELF-E (Drosophila). Summed up: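 Aptamer DNA templates bearing a T7 promoter and a ter site were sequenced on an Illumina GAIIx flowcell. T7 RNA polymerase then transcribed them in situ, and GST-Tus halted transcription over 30 minutes at 37°C. After a 30-minute room-temperature equilibration with NELF-E-mOrange at 0.064 to 1000 nM in HEPES binding buffer, clusters were imaged, using only the first binding curve. Intensities normalised to sequencing intensity were averaged per sequence and fitted with weighted Hill fits to give Kd, retaining only fits whose variance stayed under 1,000,000.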
CCCAACGACUGCCGAGCGAGAGUACGCUUGAGCGCCCCACUGAGGAUGCCCACUGGCGAUUGGGGCACGG [U22G G54U]: the Kd (in general, a measure of binding affinity in units of concentration) came to 7.13 nM.
Turning to CCCAACGACUGCCGAGCGAGAGUACGCUUGAGCGCCCCACUGAGGAUGCCCACGGGCUAUUGGGGCACGG [U22G G58U], the dissociation constant Kd was found to be 10.5 nM.
Take CCCAACGACUGCCGAGCGAGAGUACGCUUGAGCGCCCCACUGAGGAUGCCCACGGGCGAUUGGGGUACGG [U22G C66U]: the Kd was 5.67 nM.
Turning to CCCAACGACUGCCGAGCGAGAGUACGCUUGAGCGCCCCACUGAGGAUGCCCACGGGCGAUUGGGGAACGG [U22G C66A], the dissociation constant (Kd) came out at 4.13 nM.
With CCCAACGACUGCCGAGCGAGAGUACGCUUGAACGCCCCACUGAGGAUGCCCACGGGCGAUUGGGGCACGG [U22G G32A] the figure was 4.39 nM; with CCCAACGACUGCCGAGCGAGAGUACGCUUGAUCGCCCCACUGAGGAUGCCCACGGGCGAUUGGGGCACGG [U22G G32U], 4.59 nM; with CCCAACGACUGCCGAGCGAGAGUACGCUUGAGCGCCCCACUGAGGAUGCCCACGGGCGAUUGGUGCACGG [U22G G64U], 6.37 nM.
For CCCAACGACUGCCGAGCGAGAGUACGCUUGAGCGCCCCACUGAGGAUGCCCACGGGCGAUUGGAGCACGG [U22G G64A], the Kd came to 8.7 nM.
As for CCCAACGACUGCCGAGCGAGAGUACGCUUGAGCGCCCCACUGAGGAUGCCCACGGGCGAUUGGCGCACGG [U22G G64C], the equilibrium dissociation constant (Kd) was 6.91 nM.
Under CCCAACGACUGCCGAGCGAGAGUACGCAUGAGCGCCCCACUGAGGAUGCCCACGGGCGAUUGGGGCACGG [U22G U28A] stands 5.81 nM; under CCCAACGACUGCCGAGCGAGAGUACGCGUGAGCGCCCCACUGAGGAUGCCCACGGGCGAUUGGGGCACGG [U22G U28G], 6.89 nM; under CCCAACGACUGCCGAGCGAGAGUACGCCUGAGCGCCCCACUGAGGAUGCCCACGGGCGAUUGGGGCACGG [U22G U28C], 8.17 nM.
Regarding CCCAACGACUGCCGAGCGAGAGUAUGCUUGAGCGCCCCACUGAGGAUGCCCACGGGCGAUUGGGGCACGG [U22G C25U], the Kd is 6.29 nM.
With CCCAACGACUGCCGAGCGAGAGUAGGCUUGAGCGCCCCACUGAGGAUGCCCACGGGCGAUUGGGGCACGG [U22G C25G] the figure was 5.5 nM; with CCCAACGACUGCCGAGCGAGAGUACGCUUGAGCACCCCACUGAGGAUGCCCACGGGCGAUUGGGGCACGG [U22G G34A], 8.31 nM.
Under CCCAACGACUGCCGAGCGAGAGUACGCUUGAGCUCCCCACUGAGGAUGCCCACGGGCGAUUGGGGCACGG [U22G G34U] stands 5.88 nM; under CCCAACGACUGCCGAGCGAGAGUACGCUCGAGCGCCCCACUGAGGAUGCCCACGGGCGAUUGGGGCACGG [U22G U29C], 5.92 nM; under CCCAACGACUGCCGAGCGAGAGUACGCUGGAGCGCCCCACUGAGGAUGCCCACGGGCGAUUGGGGCACGG [U22G U29G], 5.4 nM.
On to CCCAACGACUGCCGAGCGAGAGUACGCUAGAGCGCCCCACUGAGGAUGCCCACGGGCGAUUGGGGCACGG [U22G U29A], for which the equilibrium dissociation constant (Kd) came to 5.82 nM.
As to CCCAACGACUGCCGAGCGAGAGUACGCUUGAGCGCCCCACCGAGGAUGCCCACGGGCGAUUGGGGCACGG [U22G U41C], the Kd worked out at 74.5 nM.
Under CCCAACGACUGCCGAGCGAGAGUACGCUUGAGCGCCCCACGGAGGAUGCCCACGGGCGAUUGGGGCACGG [U22G U41G] stands 5.36 nM.
As to CCCAACGACUGCCGAGCGAGAGUACGCUUGAGCGCCCCACAGAGGAUGCCCACGGGCGAUUGGGGCACGG [U22G U41A], the equilibrium dissociation constant (Kd) is 81.8 nM.
Consider CCCAACGACUGCCGAGCGAGAGUACGCUUGAGCGCCCCACUGAGGAUUCCCACGGGCGAUUGGGGCACGG [U22G G48U], for which the Kd was 9.66 nM.
Under CCCAACGACUGCCGAGCGAGAGUACGCUUGAGCGCCCCACUGAGGAUACCCACGGGCGAUUGGGGCACGG [U22G G48A] stands 9.21 nM; under CCCAACGACUGCCGAGCGAGAGUACGCUUGAGCGCCCCACUGAGUAUGCCCACGGGCGAUUGGGGCACGG [U22G G45U], 7.63 nM.
Consider CCCAACGACUGCCGAGCGAGAGUACGCUUGAGCGCCCCACUGAGAAUGCCCACGGGCGAUUGGGGCACGG [U22G G45A], for which the dissociation constant (Kd) stood at 74.7 nM.
For CCCAACGACUGCCGAGCGAGAGUACGGUUGAGCGCCCCACUGAGGAUGCCCACGGGCGAUUGGGGCACGG [U22G C27G], the equilibrium dissociation constant (Kd) turned out to be 8.09 nM.
Under CCCAACGACUGCCGAGCGAGAGUACGUUUGAGCGCCCCACUGAGGAUGCCCACGGGCGAUUGGGGCACGG [U22G C27U] stands 4.34 nM; under CCCAACGACUGCCGAGCGAGAGUACGCUUGAGCGCCCCACUGAGGAUGCCCACGGACGAUUGGGGCACGG [U22G G56A], 8.77 nM.
Consider CCCAACGACUGCCGAGCGAGAGUACGCUUGAGCGCCCCACUGAGGAUGCCCACGGUCGAUUGGGGCACGG [U22G G56U], for which the Kd turned out to be 5.99 nM.
CCCAACGACUGCCGAGCGAGAGUACGCUUGAGCGCCCCACUGAGGAUGCCAACGGGCGAUUGGGGCACGG [U22G C51A]: the equilibrium dissociation constant (Kd) is 8.46 nM.
Consider CCCAACGACUGCCGAGCGAGAGUACGCUUGAGCGCCCCACUGAGGAUGCCUACGGGCGAUUGGGGCACGG [U22G C51U], for which the Kd came to 7.12 nM.
Under CCCAACGACUGCCGAGCGAGAGUACGCUUGAGCGCCCCACUGAGGAUGCCCACGGGCGAUUGAGGCACGG [U22G G63A] stands 14.9 nM; under CCCAACGACUGCCGAGCGAGAGUACGCUUGAGCGCCCCACUGAGGAUGCCCACGGGCGAUUGUGGCACGG [U22G G63U], 14 nM; under CCCAACGACUGCCGAGCGAGAGUACGCUUGAGCGCCCCACUGAGGAUGCCCACGGGCGAUUGCGGCACGG [U22G G63C], 39.6 nM.
On to CCCAACGACUGCCGAGCGAGAGUACGCUUGAGCGCCCCACUAAGGAUGCCCACGGGCGAUUGGGGCACGG [U22G G42A], for which the dissociation constant (Kd) stood at 49.8 nM.
CCCAACGACUGCCGAGCGAGAGAACGCUUGAGCGCCCCACUGAGGAUGCCCACGGGCGAUUGGGGCACGG [U22G U23A]: the dissociation constant (Kd) was found to be 6.19 nM.
On to CCCAACGACUGCCGAGCGAGAGCACGCUUGAGCGCCCCACUGAGGAUGCCCACGGGCGAUUGGGGCACGG [U22G U23C], for which the Kd turned out to be 4.62 nM.
With CCCAACGACUGCCGAGCGAGAGGACGCUUGAGCGCCCCACUGAGGAUGCCCACGGGCGAUUGGGGCACGG [U22G U23G] the figure was 6.17 nM.
